# Experimental data as given in ChEMBL document CHEMBL1125827, “Synthesis and smooth muscle relaxant activity of a new series of potassium channel activators: 3-amido-1,1-dimethylindan-2-ols” (J Med Chem, 1991).
# pIC50: −log10 of the molar value.
# Tests used:
# Cavia porcellus [1] = species: Cavia porcellus; experiment: Intrinsic activity was measured for inhibition of spontaneous tone in guinea pig isolated trachealis; assay type: functional
# How it was run: (§1)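 Spontaneously toned guinea pig trachealis, with compounds added cumulatively. Intrinsic activity is the ratio of maximum relaxation at concentrations up to 20 μM to the maximum relaxation produced by isoprenaline (10⁻³ M) at the end of the experiment, expressed as an arithmetic mean.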
# Cavia porcellus [2] = species: Cavia porcellus; experiment: Inhibition of spontaneous tone in guinea pig isolated trachealis; assay type: functional, Trachea
# Cavia porcellus [3] = species: Cavia porcellus; experiment: Compound was measured for inhibition of spontaneous tone in guinea pig isolated trachealis; e=Insufficient material for evaluation; assay type: functional
# How it was run: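 Spontaneously developed tension held at […]. Compounds added cumulatively. Inhibition expressed as a percentage of the relaxation produced by isoprenaline (10⁻³ M) given at the end. IC50 is the concentration giving 50% of the isoprenaline response, read from the dose-response curve; generally a geometric mean of four or more determinations.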
# Cavia porcellus [4] = species: Cavia porcellus; experiment: Intrinsic activity was measured for inhibition of spontaneous tone in guinea pig isolated trachealis; e=Insufficient material for evaluation; assay type: functional; how it was run: as §1
SMILES,Intrinsic activity (Cavia porcellus [1]),pIC50 (Cavia porcellus [2]),"pIC50 (Cavia porcellus [2]; Cavia porcellus, Trachea)",IC50 (Cavia porcellus [3]),Intrinsic activity (Cavia porcellus [4])
CC1CCC(=O)N1[C@@H]1c2cc([N+](=O)[O-])ccc2C(C)(C)[C@H]1O (stereo in doubt; 36a),0.89,–,–,–,–
C[C@@H]1CCC(=O)N1[C@@H]1c2cc([N+](=O)[O-])ccc2C(C)(C)[C@H]1O (stereo in doubt; 36),0.99,6.59,–,–,–
CC1(C)C=C(n2ccccc2=O)c2cc([N+](=O)[O-])ccc21,0.95,–,6.08,–,–
CC1(C)c2ccc([N+](=O)[O-])cc2[C@@H](N2CCCCC2=O)[C@H]1O,0.89,–,6.46,–,–
CC1(C)C=C(CN2CCCC2=O)c2cc(C#N)ccc21,0.6,–,4.85,–,–
CC1(C)Oc2ccc(C#N)cc2[C@@H](N2CCCC2=O)[C@@H]1O [LEVCROMAKALIM],0.88,–,6.31,–,–
CC1CCC(=O)N1[C@@H]1c2cc([N+](=O)[O-])ccc2C(C)(C)[C@H]1O (stereo in doubt; 36b),0.9,5.41,–,–,–
CC1(C)Oc2ccc(C#N)cc2C(N2CCCC2=O)C1O (centres undefined) [CROMAKALIM],0.89,–,–,–,–
C[C@@H]1CCC(=O)N1C1=CC(C)(C)c2ccc([N+](=O)[O-])cc21,0.84,–,5.62,–,–
CC1(C)c2ccc(C#N)cc2[C@@H](N2CCCCC2=O)[C@@H]1O,0.94,–,6.57,–,–
CCc1ccc2c(c1)[C@@H](N1CCCCC1=O)[C@H](O)C2(C)C,0.84,–,5.56,–,–
CC1(C)c2ccc([N+](=O)[O-])cc2[C@@H](N2CCCC2=O)[C@@H]1O,0.88,–,5.55,–,–
CC1(C)c2cc(C(F)(F)F)ccc2[C@@H](n2ccccc2=O)[C@@H]1O,0.14,–,< 4.70,–,–
CC1(C)c2ccc(I)cc2[C@@H](N2CCCCC2=O)[C@@H]1O,0.96,–,–,–,–
CC1(C)c2ccc(C#N)cc2[C@@H](n2ccccc2=O)[C@@H]1O,0.81,–,5.71,–,–
CC1(C)C=C(Cn2ccccc2=O)c2cc(C#N)ccc21,0.32,–,< 4.70,–,–
C[C@H]1CCC(=O)N1C1=CC(C)(C)c2ccc([N+](=O)[O-])cc21,–,–,–,Insufficient material,Insufficient material
CC1(C)c2ccc([N+](=O)[O-])cc2[C@@H](n2ccccc2=O)[C@@H]1O,0.89,–,6.82,–,–
CCc1ccc2c(c1)[C@@H](n1ccccc1=O)[C@H](O)C2(C)C,0.93,–,5.66,–,–
CC1(C)C=C(N2CCCCC2=O)c2ccc(C(F)(F)F)cc21,0.89,–,5.07,–,–
CC1(C)c2cc(C#N)ccc2[C@@H](N2CCCCC2=O)[C@@H]1O,0.17,–,< 4.70,–,–
C[C@@H]1CCC(=O)N1[C@@H]1c2cc([N+](=O)[O-])ccc2C(C)(C)[C@H]1O (stereo in doubt; 37),0.3,< 4.70,–,–,–
CC1(C)c2cc(C(F)(F)F)ccc2[C@@H](N2CCCCC2=O)[C@@H]1O,0.15,–,< 4.70,–,–
O=C1CCCN1[C@@H]1c2cc([N+](=O)[O-])ccc2C[C@H]1O,0.4,–,< 4.70,–,–
CC1(C)c2ccc(N)cc2[C@@H](n2ccccc2=O)[C@@H]1O,0.1,–,< 4.70,–,–
CC1(C)C=C(N2CCCCC2=O)c2cc([N+](=O)[O-])ccc21,0.94,–,–,–,–
CC1(C)c2ccc([N+](=O)[O-])cc2[C@@H](N2CCCC2=O)[C@H]1O (relative stereo),0.26,–,< 4.70,–,–
CCc1ccc2c(c1)C(C)(C)[C@@H](O)[C@@H]2N1CCCCC1=O,0.4,–,< 4.70,–,–
CC1(C)C=C(n2ccccc2=O)c2cc(C#N)ccc21,0.77,–,5.28,–,–
